MPTP block: permeability transition pore inhibition. isolated mouse mitochondria, Ca2+ swelling absorbance, 30 min. inhibition, % at 10 µM. 1.4% of 360,000 active. AID 602449;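 active = inhibition of 50% or more, scaled per plate between neutral and stimulator controls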
V-ATPase pHluor: alters yeast V-ATPase proton transport; S. cerevisiae, pHLuorin cytosolic pH fluorescence; response, % at 10 µM; 0.37% of 350,000 active; in the data active = response mostly above about 7.3%, no sharp cut-off; inactive = mostly below about 5.4%; also: actives read high
Granule exo inh: blocks lytic granule exocytosis. TALL-104 LAMP-1 surface exposure, flow cytometry; cells stimulated with thapsigargin and PMA. inhibition, % at 10 µM. 0.66% of 360,000 active. AID 651702;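 active = inhibition above about 55%, limit read from the data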
rCAG RNA binder: molecules binding r(CAG) RNA repeats. r(CAG) RNA repeat, TO-PRO-1 dye displacement fluorescence. inhibition, % at 3 µM. 1.3% of 370,000 active. AID 651821;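 active = inhibition above the plate cutoff, the mean of all test compounds on that plate plus 3 SD, cut at about 35% in these data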;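 also: higher means more dye released from RNA so lower well fluorescence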
T cell modulator: T cell immune modulators affecting CD8 T cell-vesicle binding; 2C CD8+ T cell-vesicle binding, flow cytometry; stronger effect = lower value; response (vesicle binding), % at 7 µM; AID 2052; 0.068% of 330,000 active;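 active = response, share of CD8 T cells binding vesicles, and their 90th percentile fluorescence all below set limits, cut at about 80% in these data, passing the limit was not always enough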;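 also: values below 100% mean blocked vesicle binding to the CD8+ T cells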
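System: murine 2C transgenic CD8+ T lymphocytes; also added: QL9-loaded Drosophila micro-vesicles; times: binding 1.5 h at 37 °C; measured by: flow cytometry, PE anti-B7-1 (FL2) versus Alexa647 anti-CD8 (FL8), PFA-fixed; control set: Peptide-free naked vesicles (low) and QL9 vesicles with 0.7% DMSO vehicle (high)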
B2AR ag: agonists of human beta-2 adrenergic receptor inducing internalization; 0.43% of 340,000 active; Am2.2-beta2AR cells, FAP receptor internalization, flow cytometry; response, % (concentration not given with the values); P07550;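 active = response above a set limit, near 3 SD of response in nonfluorescent compounds, cut at about 42% in these data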
Target sequence (P07550 whole entry, looked up): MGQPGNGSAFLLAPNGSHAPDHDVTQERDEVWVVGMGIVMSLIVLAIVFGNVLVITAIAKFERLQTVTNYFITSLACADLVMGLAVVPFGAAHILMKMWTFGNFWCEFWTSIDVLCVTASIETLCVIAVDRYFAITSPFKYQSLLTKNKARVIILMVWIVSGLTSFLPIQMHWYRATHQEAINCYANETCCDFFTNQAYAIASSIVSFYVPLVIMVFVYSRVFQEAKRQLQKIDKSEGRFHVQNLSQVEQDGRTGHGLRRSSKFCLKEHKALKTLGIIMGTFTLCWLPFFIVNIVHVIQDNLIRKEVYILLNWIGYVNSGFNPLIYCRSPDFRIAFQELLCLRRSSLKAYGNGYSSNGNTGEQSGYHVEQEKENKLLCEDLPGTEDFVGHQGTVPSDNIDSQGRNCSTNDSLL
rCAG bind conf: r(CAG) RNA repeat binding, confirmation. shares compounds with rCAG RNA binder. AID 652065. 70% of 4,300 active. inhibition, % at 3 µM. TO-PRO-1 dye displacement fluorescence;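 active = inhibition above a per-plate cutoff, the mean inhibition of sample wells plus 3 SD, cut at about 35% in these data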;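 also: loss of TO-PRO-1 fluorescence as compound displaces dye from 1x1 AA loop RNA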
dCAG dye counter: counter-screen for rCAG RNA binders: DNA CAG dye complex inhibitors; shares compounds with rCAG RNA binder; d(CAG) DNA oligo TO-PRO-1 dye displacement, fluorescence; inhibition, % at 3 µM; 94% of 4,300 active; AID 652068;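 active = inhibition above its plate's cutoff, the mean test-well inhibition plus 3 SD, cut at about 4.8% in these data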;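 also: hits displace the dye from DNA and so lower well fluorescence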
Large screens that a line does not name were inactive (follow-up assays come after a bar, where shown). Sampled rows, rich in hits. Any-hit rate of the full collection: about 3.8%.

CC1(C)CC(=O)C=C(c2ccccc2-c2ccc3cc[nH]c3c2)C1=O	none (no result: T cell modulator, B2AR ag)
Cc1ccccc1NC(=S)NCc1cccn1C	none
O=C1S/C(=C\C=C\c2ccco2)C(=O)N1c1ccccc1	rCAG RNA binder 40.7 | rCAG bind conf inactive | dCAG dye counter 11.5
CN(C)c1ccc(/C=C(/NC(=O)c2ccccc2)C(=O)N/N=C/c2ccc([N+](=O)[O-])c(O)c2)cc1	rCAG RNA binder 67 | rCAG bind conf 62 | dCAG dye counter 26
COC(=O)C1CN(C2CCCC2)CCS(=O)(=O)N1Cc1ccc(OC)cc1 (stereo not drawn)	none (no result: MPTP block, V-ATPase pHluor, Granule exo inh, T cell modulator, B2AR ag)
O=C(CSc1nnc(-c2ccc(Cl)cc2)n1C1CCCCC1)NN=Cc1c(O)ccc2ccccc12	none (no result: MPTP block, V-ATPase pHluor, Granule exo inh, T cell modulator, B2AR ag)
CC(=O)c1ccc(NC(=O)CSC2=NS(=O)(=O)c3cc(Cl)ccc3N2)cc1	rCAG RNA binder 60.7 | rCAG bind conf 43.5 | dCAG dye counter 13.6
CN[C@H]1C[C@H]2c3[nH]c4c(-c5ccc6c(c5)OCO6)cccc4c3CCN2C(=O)[C@H]1[C@H](C)O	none (no result: MPTP block, V-ATPase pHluor, Granule exo inh, T cell modulator, B2AR ag)
CCn1c2c(c3cc(Br)ccc31)CCC/C2=N\O	none
COc1ccc([C@@H]2CC=C(C(=O)O)[C@H](c3ccc(C)cc3)N2S(=O)(=O)c2ccccc2C)cc1	rCAG RNA binder 66 | rCAG bind conf 63 | dCAG dye counter 26
COc1ccc(CC(=O)Nc2ccc(C)cc2S(=O)(=O)N2CCOCC2)cc1OC	none (no result: MPTP block, V-ATPase pHluor, Granule exo inh, T cell modulator, B2AR ag)
Cc1cccc(Cn2cc(COC(=O)NCCc3ccccc3)nn2)c1	none (no result: MPTP block, V-ATPase pHluor, Granule exo inh, T cell modulator, B2AR ag)
O=C(c1cccc(N2C(=O)C3C4C=CC(C4)C3C2=O)c1)N1CCCCCC1 (stereo not drawn)	none
O=C(CSc1ccsc1[N+](=O)[O-])Nc1cc(F)ccc1F	rCAG RNA binder 38 (no result: T cell modulator) | rCAG bind conf inactive | dCAG dye counter 11
O=S(=O)(c1cc(F)ccc1F)N1CCN(c2ccccn2)CC1	none
COc1ccc(-c2ncn(CCc3ccccc3OC)c2CC(C)C)cc1	none (no result: MPTP block, V-ATPase pHluor, Granule exo inh, T cell modulator, B2AR ag)
COc1cccc2sc(Nc3nnc(-c4ccccc4Cl)o3)nc12	rCAG RNA binder 46 | rCAG bind conf 44 | dCAG dye counter 14
CCOC(=O)N1CCN(C(=O)C[C@H]2C[C@@]3(C(=O)OC)C(=C[C@H](C(C)(C)C)O[C@@H]3C)N(Cc3ccco3)C2=O)CC1	none (no result: MPTP block, V-ATPase pHluor, Granule exo inh, T cell modulator, B2AR ag)
COc1cc(NS(=O)(=O)c2ccc(NC(=S)NC(=O)C3CCCC3)cc2)nc(OC)n1	rCAG RNA binder 44.5 | rCAG bind conf inactive | dCAG dye counter 10.2
Cc1ccc(S(=O)(=O)N(CC(=O)NC2CCCCCC2)c2ccccc2F)cc1	none
COC(=O)C(CN)CN1C(=O)c2ccccc2C1=O (stereo not drawn)	none (no result: MPTP block, V-ATPase pHluor, Granule exo inh, T cell modulator, B2AR ag)
CC1(C(=O)NS(=O)(=O)c2cccc(Cl)c2)CCN1C(=O)CCc1ccc(Cl)cc1Cl (stereo not drawn)	rCAG RNA binder 53.6 (no result: V-ATPase pHluor, T cell modulator, B2AR ag) | rCAG bind conf 51.5 | dCAG dye counter 16.0
CCOC(=O)C1=C(O)/C(=C/c2ccc(CNC(=O)C(=O)Nc3ccc(C)cc3)o2)N=C1C	rCAG RNA binder 49, B2AR ag 75 | rCAG bind conf inactive | dCAG dye counter 11
O=C(/C=C(\Nc1ccc(Cl)c(Cl)c1)c1ccccc1)c1ccccc1	none (no result: MPTP block, V-ATPase pHluor, Granule exo inh, T cell modulator, B2AR ag)
O=C(Nc1ccccc1)OCCN1C(=O)CCC12CCC(c1ccc(Cl)cc1)CC2 (stereo not drawn)	none (no result: MPTP block, V-ATPase pHluor, Granule exo inh, T cell modulator, B2AR ag)
CCC(C)N(Cc1ccc(OC)cc1OC)S(=O)(=O)c1cc(Br)ccc1Br (stereo not drawn)	none (no result: MPTP block, V-ATPase pHluor, Granule exo inh, T cell modulator, B2AR ag)
CCC1=C(C)CN(C(=O)NCCc2ccc(S(=O)(=O)NC(=O)NC3CCC(C)CC3)cc2)C1=O (stereo not drawn)	rCAG RNA binder 42 | rCAG bind conf inactive | dCAG dye counter 5.0
CC(=O)OCCCNc1cc(SCc2ccco2)c2nonc2c1[N+](=O)[O-]	rCAG RNA binder 59.6 | rCAG bind conf inactive | dCAG dye counter 9.8
COc1ccc(C(=O)C[n+]2ccc3c(c2)nc(Cc2ccccc2)n3C)cc1	none (no result: MPTP block, V-ATPase pHluor, Granule exo inh, T cell modulator, B2AR ag)
CCOC(=O)Cn1cc(CN2C(C(=O)OC)CN(C3CC3)CCS2(=O)=O)nn1 (stereo not drawn)	none (no result: MPTP block, V-ATPase pHluor, Granule exo inh, T cell modulator, B2AR ag)
COc1ccc([C@@H]2CC=C(C(=O)O)[C@H](c3ccc(F)cc3)N2S(=O)(=O)c2ccccc2C)cc1	rCAG RNA binder 59 | rCAG bind conf 45 | dCAG dye counter 13
CCOC(=O)C1=C(O)/C(=C\c2ccc(CNS(=O)(=O)c3ccc(Br)cc3)o2)N=C1C	rCAG RNA binder 37 | rCAG bind conf 43 | dCAG dye counter 16
COCCCN1CCN(C2Cc3ccccc3Sc3ccc(Cl)cc32)CC1 (stereo not drawn)	none
CC(=O)c1sc(-c2ccccc2)cc1NS(=O)(=O)c1ccccc1	rCAG RNA binder 82.6 | rCAG bind conf inactive | dCAG dye counter inactive
COc1ccc(CCn2c(O)cc3nn(-c4nc5ccccc5s4)c(=O)c-3c2C)cc1	rCAG RNA binder 67 | rCAG bind conf 84 | dCAG dye counter 51
COc1ccc(-n2c(COc3ccccc3)nnc2SCc2nc3ccccc3[nH]2)cc1	none (no result: MPTP block, V-ATPase pHluor, Granule exo inh, T cell modulator, B2AR ag)
Cc1ccc(CN2C(=O)S/C(=C\c3ccccc3OCC(=O)O)C2=O)cc1	rCAG RNA binder 60 | rCAG bind conf 64 | dCAG dye counter 18
CCCCS(=O)(=O)NCC1CCN(C(=O)C(=O)c2cc3ccccc3o2)CC1	none (no result: MPTP block, V-ATPase pHluor, Granule exo inh, T cell modulator, B2AR ag)
Cc1ccc(OCCCC(=O)Nc2ccc(S(=O)(=O)Nc3cc(C)on3)cc2)cc1	rCAG RNA binder 49 | rCAG bind conf 36 | dCAG dye counter 12
COc1cccc2sc(Nc3nc(-c4ccncc4)cs3)nc12	rCAG RNA binder 38 | rCAG bind conf inactive | dCAG dye counter 14
COc1ccccc1N(C(=O)c1snc(C(N)=O)c1N)C(C(=O)NCc1ccccc1)c1ccc(O)cc1 (stereo not drawn)	none (no result: T cell modulator)
CS(=O)(=O)NNC(=O)Cn1nnc(-c2cc(C(F)(F)F)cc(C(F)(F)F)c2)n1	none
C#CCN1C(=O)S/C(=C\c2ccc(-c3ccc(C(=O)O)cc3C)o2)C1=O	rCAG RNA binder 48 | rCAG bind conf 43 | dCAG dye counter 16
O=C(O)c1cccc(Nc2nc(-c3ccccc3)nc3ccccc23)c1	rCAG RNA binder 49.5 | rCAG bind conf inactive | dCAG dye counter 7.6
COc1cc(NS(=O)(=O)c2ccc(NC(=S)NC(=O)CC(C)C)cc2)nc(OC)n1	none
C[C@@H]1CNC(=O)c2c(C(=O)N3CCN(c4ccccc4)CC3)ncn21	none (no result: MPTP block, V-ATPase pHluor, Granule exo inh, T cell modulator, B2AR ag)
CCOc1ccc(C2C3=C(Nc4nc(N)[nH]c(=O)c42)c2ccccc2C3=O)cc1 (stereo not drawn)	rCAG RNA binder 65.9 | rCAG bind conf 53.3 | dCAG dye counter 35.4

Screening results from PubChem BioAssay.
